Results taken from the M2OR odorant receptor database.

Key:
Conditions in all cases: stereoisomer not certain
[1] = target: T1, OR10H3 (Homo sapiens) (UniProt O60404)
T1 sequence (whole entry): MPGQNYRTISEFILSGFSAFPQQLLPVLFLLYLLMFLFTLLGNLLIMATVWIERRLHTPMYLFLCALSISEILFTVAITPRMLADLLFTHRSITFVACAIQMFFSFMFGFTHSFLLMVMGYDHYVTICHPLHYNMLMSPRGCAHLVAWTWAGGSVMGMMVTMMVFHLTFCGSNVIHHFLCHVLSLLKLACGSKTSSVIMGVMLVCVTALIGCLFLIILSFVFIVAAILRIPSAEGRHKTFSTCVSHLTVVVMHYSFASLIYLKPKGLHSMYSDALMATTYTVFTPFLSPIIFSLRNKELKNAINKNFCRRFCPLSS
Outline: (§1)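 Each entry records the cell line, G-protein, co-transfected protein and tags used. Methods varied with the source, often transient luciferase assays in mammalian cell lines. A receptor–molecule pair is called responsive (active) if the original authors judged its signal statistically different from baseline and non-responsive (inactive) otherwise.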

[2] = target: T2, OR10H4 (Homo sapiens) (UniProt Q8NGA5)
T2 sequence (whole entry): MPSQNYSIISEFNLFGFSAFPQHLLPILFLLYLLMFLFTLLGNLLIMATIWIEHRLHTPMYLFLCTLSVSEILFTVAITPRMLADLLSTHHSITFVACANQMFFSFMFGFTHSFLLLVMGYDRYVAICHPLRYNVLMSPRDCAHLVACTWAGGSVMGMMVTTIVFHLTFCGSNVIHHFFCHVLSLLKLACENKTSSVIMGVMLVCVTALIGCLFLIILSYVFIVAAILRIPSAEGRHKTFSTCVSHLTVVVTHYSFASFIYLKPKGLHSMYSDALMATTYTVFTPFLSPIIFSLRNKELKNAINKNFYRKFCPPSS
Outline: as §1

[3] = target: T3, OR10H5 (Homo sapiens) (UniProt Q8NGA6)
T3 sequence (whole entry): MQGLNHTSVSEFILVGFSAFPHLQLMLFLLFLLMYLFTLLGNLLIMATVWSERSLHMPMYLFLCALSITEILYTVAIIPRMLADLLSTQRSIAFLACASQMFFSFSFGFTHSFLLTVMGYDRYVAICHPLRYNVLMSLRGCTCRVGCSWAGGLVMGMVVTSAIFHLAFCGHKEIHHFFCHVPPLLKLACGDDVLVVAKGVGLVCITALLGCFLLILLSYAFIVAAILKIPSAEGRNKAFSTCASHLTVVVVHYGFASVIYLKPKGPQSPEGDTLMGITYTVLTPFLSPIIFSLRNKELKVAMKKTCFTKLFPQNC
Outline: as §1

[4] = target: T4, OR10J3 (Homo sapiens) (UniProt Q5JRS4)
T4 sequence (whole entry): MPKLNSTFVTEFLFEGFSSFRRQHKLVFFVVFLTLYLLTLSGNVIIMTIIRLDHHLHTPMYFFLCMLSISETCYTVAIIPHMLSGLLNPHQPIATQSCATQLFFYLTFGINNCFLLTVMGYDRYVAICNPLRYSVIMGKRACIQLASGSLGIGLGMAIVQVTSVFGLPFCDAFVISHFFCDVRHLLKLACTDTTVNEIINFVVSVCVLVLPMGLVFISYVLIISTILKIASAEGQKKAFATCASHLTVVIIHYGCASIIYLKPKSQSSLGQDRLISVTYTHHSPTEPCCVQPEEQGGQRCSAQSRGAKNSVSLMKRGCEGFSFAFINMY
Outline: as §1

[5] = target: OR10J4 (Homo sapiens) (UniProt P0C629)
Outline: as §1

[6] = target: T5, OR10J5 (Homo sapiens) (UniProt Q8NHC4)
T5 sequence (whole entry): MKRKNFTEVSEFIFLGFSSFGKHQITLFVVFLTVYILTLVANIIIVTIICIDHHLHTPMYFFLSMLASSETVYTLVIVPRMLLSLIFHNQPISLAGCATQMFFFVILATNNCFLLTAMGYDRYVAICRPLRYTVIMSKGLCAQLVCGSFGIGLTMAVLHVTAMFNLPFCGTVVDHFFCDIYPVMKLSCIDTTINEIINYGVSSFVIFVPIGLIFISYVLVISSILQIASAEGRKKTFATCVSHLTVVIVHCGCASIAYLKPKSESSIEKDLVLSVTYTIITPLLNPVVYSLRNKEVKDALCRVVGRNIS
Outline: as §1

[7] = target: T6, OR10K1 (Homo sapiens) (UniProt Q8NGX5)
T6 sequence (whole entry): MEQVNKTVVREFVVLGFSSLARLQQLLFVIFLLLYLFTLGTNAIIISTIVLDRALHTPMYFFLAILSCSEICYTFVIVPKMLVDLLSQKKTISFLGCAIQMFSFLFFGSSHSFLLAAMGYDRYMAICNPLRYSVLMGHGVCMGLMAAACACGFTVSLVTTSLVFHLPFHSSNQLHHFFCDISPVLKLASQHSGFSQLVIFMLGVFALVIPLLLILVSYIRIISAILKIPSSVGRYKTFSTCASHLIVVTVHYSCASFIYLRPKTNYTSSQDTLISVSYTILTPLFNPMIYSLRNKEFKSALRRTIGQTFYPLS
Outline: as §1

[8] = target: T7, OR10K2 (Homo sapiens) (UniProt Q6IF99)
T7 sequence (whole entry): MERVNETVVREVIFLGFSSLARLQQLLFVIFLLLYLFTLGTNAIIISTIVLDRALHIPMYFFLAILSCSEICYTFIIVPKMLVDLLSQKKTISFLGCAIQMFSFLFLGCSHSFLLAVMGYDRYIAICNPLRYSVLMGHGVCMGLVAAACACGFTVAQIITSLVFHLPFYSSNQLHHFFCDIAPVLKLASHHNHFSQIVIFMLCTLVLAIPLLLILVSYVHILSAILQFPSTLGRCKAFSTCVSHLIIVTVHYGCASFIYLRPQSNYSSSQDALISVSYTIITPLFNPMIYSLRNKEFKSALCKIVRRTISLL
Outline: as §1

[9] = target: T8, OR10P1 (Homo sapiens) (UniProt Q8NGE3)
T8 sequence (whole entry): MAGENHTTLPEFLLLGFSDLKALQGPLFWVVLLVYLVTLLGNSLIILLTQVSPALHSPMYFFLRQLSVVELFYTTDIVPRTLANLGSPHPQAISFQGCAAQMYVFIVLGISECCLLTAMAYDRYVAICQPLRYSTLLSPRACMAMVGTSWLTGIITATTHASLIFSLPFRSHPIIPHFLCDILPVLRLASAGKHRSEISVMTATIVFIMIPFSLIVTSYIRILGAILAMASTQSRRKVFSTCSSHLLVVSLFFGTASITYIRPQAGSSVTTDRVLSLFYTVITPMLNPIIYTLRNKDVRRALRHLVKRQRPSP
Outline: as §1

[10] = target: T9, OR10Q1 (Homo sapiens) (UniProt Q8NGQ4)
T9 sequence (whole entry): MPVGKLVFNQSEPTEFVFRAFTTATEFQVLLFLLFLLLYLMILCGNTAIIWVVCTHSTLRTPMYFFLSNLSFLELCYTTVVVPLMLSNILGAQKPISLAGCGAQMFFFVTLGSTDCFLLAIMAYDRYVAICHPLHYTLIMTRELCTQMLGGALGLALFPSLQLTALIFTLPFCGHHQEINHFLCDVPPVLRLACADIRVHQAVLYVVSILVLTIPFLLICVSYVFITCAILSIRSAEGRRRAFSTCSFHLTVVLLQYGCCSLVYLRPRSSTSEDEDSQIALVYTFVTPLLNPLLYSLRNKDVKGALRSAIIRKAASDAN
Outline: as §1

Measured: odorant receptor agonist call

OR10J4 (Homo sapiens), sequence (P0C629 whole entry F198I): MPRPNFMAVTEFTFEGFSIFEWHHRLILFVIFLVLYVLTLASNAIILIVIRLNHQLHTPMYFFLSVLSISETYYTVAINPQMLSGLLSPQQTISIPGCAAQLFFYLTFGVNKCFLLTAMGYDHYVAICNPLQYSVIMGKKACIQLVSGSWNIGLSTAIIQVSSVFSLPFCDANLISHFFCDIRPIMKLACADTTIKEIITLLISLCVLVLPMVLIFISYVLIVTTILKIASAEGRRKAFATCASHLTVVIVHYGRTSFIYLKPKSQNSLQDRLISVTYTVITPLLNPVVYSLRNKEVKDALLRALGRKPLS

CC1CCCCCCCCCCCCC(=O)C1 (stereo not given)
inactive: all assays above
